A short description of data set [1]: Clearance in dog after iv administration (n=2-3). The data set is classed as ADME, organism-based, Canis lupus familiaris. The settings on record: in vivo.
The target of data set [2] is T1, Prostaglandin E2 receptor EP3 subtype (Homo sapiens, UniProt P43115).
T1 sequence (P43115 whole entry): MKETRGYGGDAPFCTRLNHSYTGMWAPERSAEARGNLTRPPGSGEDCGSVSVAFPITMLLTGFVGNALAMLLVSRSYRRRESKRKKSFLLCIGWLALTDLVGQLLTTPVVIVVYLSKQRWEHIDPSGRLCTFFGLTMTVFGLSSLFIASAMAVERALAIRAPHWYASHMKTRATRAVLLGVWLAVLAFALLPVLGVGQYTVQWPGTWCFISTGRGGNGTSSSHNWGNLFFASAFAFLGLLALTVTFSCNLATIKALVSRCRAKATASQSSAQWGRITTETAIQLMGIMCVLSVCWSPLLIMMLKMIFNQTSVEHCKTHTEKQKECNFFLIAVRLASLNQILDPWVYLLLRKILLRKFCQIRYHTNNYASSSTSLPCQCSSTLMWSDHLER
Briefly: Inhibition of [3H]PGE-2 binding to human prostanoid EP3 receptor.

For data set [3], the target named is Prostaglandin E2 receptor EP4 subtype (Homo sapiens, UniProt P35408). Briefly: Inhibition of [3H]PGE-2 binding to human prostanoid EP4 receptor.
Data set [4] can be described thus: Maximal plasma concentration in dogs after 0.32 mg/kg oral dose, n=3. Type of data set: ADME, organism-based, Canis lupus familiaris. Also noted: dose 0.32 mg/kg, route oral. The settings on record: dog. In outline:
(§1)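 Single oral doses, n = 3 animals per dose. Peak plasma level reported in ng/mL, with oral bioavailability given as F (%). Values are mean ± SE.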

A short description of data set [5]: Half life in rat after iv administration (n=2-3). The settings on record: in vivo. The data set is classed as ADME, organism-based.
A short description of data set [6]: Clearance in rat after iv administration (n=2-3). Type of data set: ADME, organism-based. The settings on record: in vivo.
Data set [7] in a line: Bioavailability in dog at 0.32 mg/kg after po administration (n=3). Type of data set: ADME, organism-based, Canis lupus familiaris. The settings on record: in vivo. The method in brief: as §1
A short description of data set [8]: Bioavailability in rat at 0.32 mg/kg after po administration (n=3). The data set is classed as ADME, organism-based. The settings on record: in vivo.
A short description of data set [9]: Half life in dog after iv administration (n=2-3). The data set is classed as ADME, organism-based, Canis lupus familiaris. The settings on record: in vivo.
The next data set has as its target Prostacyclin receptor (Homo sapiens, UniProt P43119). Briefly: Inhibition of [3H]iloprost binding to human prostanoid IP receptor.
Data set [10] is described as follows: Bioavailability in dog at 3.2 mg/kg after po administration (n=3). Type of data set: ADME, organism-based, Canis lupus familiaris. The settings on record: in vivo. In outline:
as §1

Data set [11] has as its target Prostaglandin E2 receptor EP4 subtype (Rattus norvegicus, UniProt P43114). Kind of data set: Inhibition of rat prostanoid EP4 receptor.
Data set [12] addresses T2, Prostaglandin D2 receptor (Homo sapiens, UniProt Q13258).
T2 sequence (Q13258 whole entry): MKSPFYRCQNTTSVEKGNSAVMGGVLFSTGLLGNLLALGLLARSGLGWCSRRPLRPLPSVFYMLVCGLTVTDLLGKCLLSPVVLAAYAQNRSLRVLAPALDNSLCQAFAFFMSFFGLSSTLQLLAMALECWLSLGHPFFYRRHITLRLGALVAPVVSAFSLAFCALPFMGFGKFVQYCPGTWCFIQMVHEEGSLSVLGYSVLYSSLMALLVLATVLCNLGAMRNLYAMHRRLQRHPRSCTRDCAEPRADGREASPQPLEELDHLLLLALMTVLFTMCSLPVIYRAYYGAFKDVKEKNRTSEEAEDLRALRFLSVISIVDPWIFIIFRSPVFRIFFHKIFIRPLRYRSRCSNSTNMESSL
Kind of data set: Inhibition of [3H]PGD-2 binding to human prostanoid DP receptor.

Data set [13] has as its target Prostaglandin F2-alpha receptor (Homo sapiens, UniProt P43088). Kind of data set: Inhibition of [3H]PGF-2 binding to human prostanoid FP receptor.
In data set [14] the target is T3, Prostaglandin E2 receptor EP1 subtype (Homo sapiens, UniProt P34995).
T3 sequence (P34995 whole entry): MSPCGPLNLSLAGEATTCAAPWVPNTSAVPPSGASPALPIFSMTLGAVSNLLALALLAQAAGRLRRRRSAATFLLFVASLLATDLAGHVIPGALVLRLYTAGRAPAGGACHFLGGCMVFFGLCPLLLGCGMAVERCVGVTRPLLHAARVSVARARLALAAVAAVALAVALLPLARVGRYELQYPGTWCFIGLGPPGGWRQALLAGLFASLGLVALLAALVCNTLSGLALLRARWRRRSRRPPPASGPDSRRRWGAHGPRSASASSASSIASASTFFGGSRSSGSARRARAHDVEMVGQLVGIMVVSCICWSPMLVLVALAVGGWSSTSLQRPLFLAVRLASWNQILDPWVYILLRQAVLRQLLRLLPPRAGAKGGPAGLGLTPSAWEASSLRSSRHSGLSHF
Kind of data set: Inhibition of [3H]-PGE-2 binding to human prostanoid EP1 receptor.

Data set [15] addresses Prostaglandin E2 receptor EP2 subtype (Homo sapiens, UniProt P43116). Kind of data set: Inhibition of [3H]PGE-2 binding to human prostanoid EP2 receptor.
The target of a further data set is T4, Thromboxane A2 receptor (Homo sapiens, UniProt P21731).
T4 sequence (P21731 whole entry): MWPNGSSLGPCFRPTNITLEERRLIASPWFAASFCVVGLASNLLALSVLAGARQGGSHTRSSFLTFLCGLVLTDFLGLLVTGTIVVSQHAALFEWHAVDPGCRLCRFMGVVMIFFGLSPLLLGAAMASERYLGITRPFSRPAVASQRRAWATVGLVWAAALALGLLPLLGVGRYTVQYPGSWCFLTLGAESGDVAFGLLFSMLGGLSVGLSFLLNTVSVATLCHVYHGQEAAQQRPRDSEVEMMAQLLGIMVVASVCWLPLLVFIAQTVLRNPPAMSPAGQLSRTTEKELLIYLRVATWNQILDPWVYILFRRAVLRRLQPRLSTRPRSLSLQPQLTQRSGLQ
Briefly: Inhibition of [3H]SQ-29,548 binding to human prostanoid TP receptor.

Data set [16] is described as follows: Maximal plasma concentration in rats after 10 mg/kg oral dose n=3. The data set is classed as ADME, organism-based. The arrangement: dose 10 mg/kg, route oral. The settings on record: rat.
Data set [17] is described as follows: Maximal plasma concentration in dogs after 3.2 mg/kg oral dose, n=3. The arrangement: dose 3.2 mg/kg, route oral. The settings on record: dog. The data set is classed as ADME, organism-based, Canis lupus familiaris. The method in brief: as §1
Data set [18] in a line: Bioavailability in rat (dose 10 mg/kg p.o.). Type of data set: ADME, organism-based. The settings on record: in vivo, po.
Data set [19] in a line: Maximal plasma concentration in dogs after 0.1 mg/kg oral dose, n=3. The arrangement: dose 0.1 mg/kg, route oral. Type of data set: ADME, organism-based, Canis lupus familiaris. The settings on record: dog. The method in brief: as §1
The nature of data set [20]: Bioavailability in dog at 0.10 mg/kg after po administration (n=3). The settings on record: in vivo, 0.1 mg/kg. Type of data set: ADME, organism-based, Canis lupus familiaris. In outline: as §1

The values below come from ChEMBL document CHEMBL1143620, “Discovery of diphenyloxazole and Ndelta-Z-ornithine derivatives as highly potent and selective human prostaglandin EP(4) receptor antagonists” (J Med Chem, 2005).

The structures appear in SMILES notation.

Sequence of Prostaglandin E2 receptor EP4 subtype (Homo sapiens, UniProt P35408) (P35408 whole entry): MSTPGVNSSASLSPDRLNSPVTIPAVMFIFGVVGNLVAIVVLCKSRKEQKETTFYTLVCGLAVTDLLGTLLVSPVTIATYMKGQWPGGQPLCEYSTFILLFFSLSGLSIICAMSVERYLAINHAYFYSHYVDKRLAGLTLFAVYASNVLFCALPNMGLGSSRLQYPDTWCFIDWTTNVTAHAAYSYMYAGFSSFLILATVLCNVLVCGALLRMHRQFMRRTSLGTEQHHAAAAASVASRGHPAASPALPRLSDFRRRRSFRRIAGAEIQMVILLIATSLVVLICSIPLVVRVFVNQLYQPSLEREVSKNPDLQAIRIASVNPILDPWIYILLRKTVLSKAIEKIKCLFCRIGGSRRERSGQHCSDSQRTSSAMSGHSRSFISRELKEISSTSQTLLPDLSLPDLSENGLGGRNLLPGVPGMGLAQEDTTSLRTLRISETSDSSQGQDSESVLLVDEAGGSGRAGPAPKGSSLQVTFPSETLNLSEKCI
Sequence of Prostacyclin receptor (P43119 whole entry): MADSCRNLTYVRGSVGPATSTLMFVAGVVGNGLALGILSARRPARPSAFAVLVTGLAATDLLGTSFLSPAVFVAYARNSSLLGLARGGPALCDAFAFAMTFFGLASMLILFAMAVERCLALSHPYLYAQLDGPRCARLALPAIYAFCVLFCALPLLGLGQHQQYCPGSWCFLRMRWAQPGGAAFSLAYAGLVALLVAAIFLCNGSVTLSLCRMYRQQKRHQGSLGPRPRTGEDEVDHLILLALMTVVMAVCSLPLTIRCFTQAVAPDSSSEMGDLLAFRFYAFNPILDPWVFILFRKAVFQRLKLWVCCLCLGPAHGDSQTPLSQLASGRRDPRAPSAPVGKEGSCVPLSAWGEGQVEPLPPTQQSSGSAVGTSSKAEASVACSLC
Sequence of Prostaglandin F2-alpha receptor (P43088 whole entry): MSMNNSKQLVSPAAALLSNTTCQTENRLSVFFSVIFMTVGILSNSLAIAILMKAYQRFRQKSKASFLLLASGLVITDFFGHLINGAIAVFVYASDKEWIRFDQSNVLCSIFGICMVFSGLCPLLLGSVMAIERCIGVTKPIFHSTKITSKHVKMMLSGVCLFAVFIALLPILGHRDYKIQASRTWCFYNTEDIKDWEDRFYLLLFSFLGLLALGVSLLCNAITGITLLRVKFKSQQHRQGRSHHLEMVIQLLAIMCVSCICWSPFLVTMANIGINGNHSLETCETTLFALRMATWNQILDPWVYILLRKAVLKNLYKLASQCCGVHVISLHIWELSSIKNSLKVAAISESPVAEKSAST
Sequence of Prostaglandin E2 receptor EP2 subtype (P43116 whole entry): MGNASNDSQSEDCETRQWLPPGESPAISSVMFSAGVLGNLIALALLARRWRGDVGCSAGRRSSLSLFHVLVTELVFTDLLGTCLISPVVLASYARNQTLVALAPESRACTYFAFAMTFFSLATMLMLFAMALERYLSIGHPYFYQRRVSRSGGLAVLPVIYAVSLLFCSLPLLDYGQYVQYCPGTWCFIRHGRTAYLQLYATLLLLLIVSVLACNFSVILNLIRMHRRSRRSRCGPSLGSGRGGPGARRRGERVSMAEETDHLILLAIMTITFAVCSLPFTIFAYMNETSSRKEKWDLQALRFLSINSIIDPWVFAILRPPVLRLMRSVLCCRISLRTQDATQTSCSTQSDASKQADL
Sequence of Prostaglandin E2 receptor EP4 subtype (Rattus norvegicus, UniProt P43114) (P43114 whole entry): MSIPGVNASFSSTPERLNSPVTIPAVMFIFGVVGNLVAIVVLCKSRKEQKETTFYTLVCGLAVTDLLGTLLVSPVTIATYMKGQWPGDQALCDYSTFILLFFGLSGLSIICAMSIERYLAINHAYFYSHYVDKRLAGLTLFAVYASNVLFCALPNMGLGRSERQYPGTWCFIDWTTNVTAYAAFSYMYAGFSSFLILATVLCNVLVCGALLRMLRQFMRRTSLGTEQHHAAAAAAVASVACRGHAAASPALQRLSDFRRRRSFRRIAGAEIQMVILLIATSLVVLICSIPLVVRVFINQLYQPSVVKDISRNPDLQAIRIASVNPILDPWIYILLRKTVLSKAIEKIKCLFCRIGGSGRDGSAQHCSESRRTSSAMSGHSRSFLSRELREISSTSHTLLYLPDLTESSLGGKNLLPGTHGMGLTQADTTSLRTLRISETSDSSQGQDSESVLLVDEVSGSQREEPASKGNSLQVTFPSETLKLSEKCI

Compound `O=C([O-])COc1cccc(C[C@@H]2CCCC=C2c2nc(-c3ccccc3)c(-c3ccccc3)o2)c1.[Na+]` displayed a clearance in [1] of 1.59 mL/min/kg. The figures for the inhibition constant (Ki) in [2] and in [3] were > 1000 nM and 1020 nM, respectively. The same compound had a Cmax in data set [4] of 592 ng/mL. The half-life in [5] is 6.6 h; in data set [9], 3 h. Also, the Cl in data set [6] was 17.7 mL/min/kg. Moreover, the bioavailability came out at 72% in [7] and 50% in [8].

Consider `O=C(O)Cc1cccc(C[C@@H]2CCCC=C2c2nc(-c3ccccc3)c(-c3ccccc3)o2)c1`, for which the Ki was found to be 50 nM in data set [3] and 170 nM at Prostacyclin receptor.

In data set [3], `O=C(O)CCCCCNC(=O)[C@H](CCCCNC(=O)OCc1ccccc1)NC(=O)c1cc2ccccc2o1` yielded a Ki of 8.4 nM.

Turning to `O=C(NS(=O)(=O)Cc1ccccc1)c1cccc(C[C@@H]2CCCC=C2c2nc(-c3ccccc3)c(-c3ccccc3)o2)c1`, the bioavailability stood at 97% in data set [10] and 51% in data set [18]. Also, the values for the clearance in [1] and in [6] were 0.52 mL/min/kg and 10.2 mL/min/kg, respectively. Further, the inhibition constant (Ki) in [11] is 0.74 nM; in data set [12], > 3000 nM; in data set [13], > 3000 nM; in data set [14] it was > 3000 nM; in [15] it was > 3000 nM; in data set [2], > 3000 nM. The inhibition constant (Ki) in [3] is 0.3 nM; at Prostacyclin receptor, > 3000 nM; on Thromboxane A2 receptor, > 3000 nM. The peak concentration (Cmax) turned out to be 2100 ng/mL in data set [16] and 8200 ng/mL in data set [17]. Moreover, the figures for the half-life in data set [5] and in data set [9] were 4.4 h and 5.5 h, respectively.

On to `O=C(NCCC[C@H](NC(=O)c1cc2ccccc2[nH]1)C(=O)N[C@@H](Cc1ccccc1)C(=O)O)OCc1ccccc1`, for which the Ki in data set [12] was > 1000 nM; in data set [13], > 1000 nM; in data set [14], > 1000 nM; in [15], > 1000 nM; in [2], > 1000 nM; in [3], 43 nM. Further, the Ki at Prostacyclin receptor and at Thromboxane A2 receptor was > 1000 nM in each case.

`CN(Cc1ccccc1)C(=O)[C@H](Cc1ccccc1)NC(=O)[C@H](CCCNC(=O)OCc1ccccc1)NC(=O)c1cc2ccccc2[nH]1` returned an inhibitory constant (Ki) in [3] of 80 nM.

In the case of `O=C(O)c1cccc(C[C@@H]2CCCC=C2c2nc(-c3ccccc3)c(-c3ccccc3)o2)c1`, the clearance in data set [1] turned out to be 0.52 mL/min/kg; in [6], 11.2 mL/min/kg. The inhibition constant (Ki) in data set [12] was > 3000 nM; in data set [13], > 3000 nM; in data set [14], 2500 nM; in [15], > 3000 nM; in data set [2], > 3000 nM; in [3], 5.5 nM. For the same compound, the inhibition constant (Ki) on Prostacyclin receptor is 610 nM; at Thromboxane A2 receptor it was > 3000 nM. The figures for the maximum concentration (Cmax) in data set [16] and in [19] were 9100 ng/mL and 57.3 ng/mL, respectively. In addition, the half-life in data set [5] was 4 h; in data set [9], 5.5 h. Besides, the bioavailability in [18] is 99%; in data set [20], 25%.

As to `O=C(O)CCCCCNC(=O)[C@H](CCCNC(=O)OCc1ccccc1)NC(=O)c1cc2ccccc2o1`, the inhibition constant (Ki) in [11] was 5.1 nM; in data set [12] it was > 10000 nM; in [13], > 10000 nM; in data set [14], > 10000 nM; in [15] it was > 10000 nM; in [2], > 10000 nM. Also, the Ki in data set [3] was 0.91 nM; on Prostacyclin receptor, > 10000 nM; on Thromboxane A2 receptor, > 10000 nM.

As for `O=C(O)CCCCCNC(=O)[C@@H](CCCCNC(=O)OCc1ccccc1)NC(=O)c1cc2ccccc2o1`, in data set [3], the affinity corresponds to a Ki of 240 nM.

Take `O=C(NOCc1ccccc1)c1cccc(C[C@@H]2CCCC=C2c2nc(-c3ccccc3)c(-c3ccccc3)o2)c1`: the Ki in data set [12] was > 1000 nM; in [13], > 1000 nM; in data set [14] it was > 3000 nM; in data set [15], > 3000 nM; in data set [2] it was > 3000 nM; in [3], 0.68 nM. Also, the Ki was > 3000 nM at Prostacyclin receptor and > 1000 nM on Thromboxane A2 receptor.

What is called clearance is a measure of how efficiently the substance is removed, as volume per time. Low values mean inefficient removal, high ones efficient removal. Broadly, the Ki is the dissociation constant of the complex between target and ligand, obtained from inhibition or displacement. A lower Ki goes with higher affinity. As usually defined, the Cmax is the maximum level reached in the sampled fluid or tissue. In general, half-life refers to the time in which the quantity being followed falls by half. High values mean slow loss, low ones fast loss. What is called bioavailability is dose-corrected exposure relative to a reference, in per cent.
